Measurements pooled from the literature.
Lines come from different studies, so protocols differ.
Observed: cell growth or viability

Nc1ccc(/C=C/C(=O)N2CCc3c(oc4c(-c5ccc(F)cc5)cc(-c5ncc(C(=O)N6CCC(F)(F)CC6)cn5)cc34)C2)cn1  IC50 (MIA PaCa-2; CCK-8; 72 h): 4.46 µM
COc1ccc(-c2cc(C(=O)Nc3ccccc3)c3cc(-c4cc(F)ccc4OC)ccc3n2)cc1  IC50 (MIA PaCa-2; MTT; 48 h): > 50 µM
COc1cc2c3c(n(CCCNCCO)c(=O)c2cc1OC)-c1nc2c(cc1C3=O)OCO2  IC50 (MOLT-4; MTS; 72 h): 0.012 µM
COc1ccc(-c2cc(C(=O)Nc3ccccc3)c3cc(-c4ccc(Cl)cc4)ccc3n2)cc1  IC50 (MIA PaCa-2; MTT; 48 h): > 50 µM
COc1cc2c3c(n(CCCNC(C)C)c(=O)c2cc1OC)-c1nc2c(cc1C3=O)OCO2  IC50 (MOLT-4; MTS; 72 h): 0.019 µM
C=CC(=O)N1CCN(c2nc(=O)n(-c3c(C)ccnc3C(C)C)c3nc(-c4c(O)cccc4F)c(F)cc23)[C@@H](C)C1  IC50 (MIA PaCa-2; ATP luminescence): 0.0235 µM
COc1cc2c3c(n(CCCN4CCOCC4)c(=O)c2cc1OC)-c1nc2c(cc1C3=O)OCO2  IC50 (MOLT-4; MTS; 72 h): 0.113 µM
Cc1sc2c(c1C)C(c1ccc(Cl)cc1)=N[C@@H](CC(=O)NCCCCCCCCNC(=O)COc1cccc3c1C(=O)N(C1CCC(=O)NC1=O)C3=O)c1nnc(C)n1-2 (stereo partly shown)  IC50 (MOLT-4; ATP luminescence): 0.023 µM
COc1ccc(F)cc1-c1ccc2nc(-c3ccccc3)cc(C(=O)Nc3ccccc3)c2c1  IC50 (MIA PaCa-2; MTT; 48 h): > 50 µM
C=C(F)C(=O)N1CCN(c2nc(OC[C@@H]3CCCN3C)nc3c2CCN(c2cccc4cccc(Cl)c24)C3)C[C@@H]1CC#N  IC50 (SW837; ATP luminescence): 0.0862 µM
COc1ccc(-c2cc(C(=O)Nc3ccccc3)c3cc(-c4cnc(Cl)c(C)c4)ccc3n2)cc1  IC50 (MIA PaCa-2; MTT; 48 h): > 50 µM
Nc1ccc(/C=C/C(=O)N2CCc3c(oc4c(-c5ccc(F)cc5)cc(-c5ccc(C(=O)N6CCC(F)(F)CC6)cc5F)cc34)C2)cn1  IC50 (MIA PaCa-2; CCK-8; 72 h): 2.66 µM
COc1ccc(-c2cc(C(=O)Nc3ccccc3)c3cc(-c4cccs4)ccc3n2)cc1  IC50 (MIA PaCa-2; MTT; 48 h): > 50 µM
CC1(C)CCC(c2ccc(Cl)cc2)=C(CN2CCN(c3ccc(C(=O)NS(=O)(=O)c4ccc(N[C@H](CCN5CCOCC5)CSc5ccccc5)c(S(=O)(=O)C(F)(F)F)c4)cc3)CC2)C1  IC50 (human Platelet; MTS; 24 h): 0.0064 µM
COc1ccc(-c2cc(C(=O)Nc3ccccc3)c3cc(-c4cc(Cl)ccc4F)ccc3n2)cc1  IC50 (MIA PaCa-2; MTT; 48 h): > 50 µM
CCNCCCn1c2c(c3cc(OC)c(OC)cc3c1=O)C(=O)c1cc3c(nc1-2)OCO3  IC50 (KMS-27; MTS; 72 h): 0.141 µM
C[C@H](CCC(=O)O)[C@H]1CC[C@H]2[C@@H]3CC[C@@H]4C[C@H](O)CC[C@]4(C)[C@H]3CC[C@]12C  IC50 (LNCaP; MTT; 72 h): 66 µM
COc1cc2c3c(n(CCCn4ccnc4)c(=O)c2cc1OC)-c1nc2c(cc1C3=O)OCO2  IC50 (MOLT-4; MTS; 72 h): 0.043 µM
CN1CCC(NC(=O)c2ccc(-c3cc(C4CC4)c4oc5c(c4c3)CCN(C(=O)/C=C/c3ccc(N)nc3)C5)nn2)C(F)(F)C1 (stereo not shown)  IC50 (MIA PaCa-2; CCK-8; 72 h): 1.9 µM
